Assay results from different studies.
Compare with care: the assays were run in different laboratories.
Target: MAP kinase-interacting serine/threonine-protein kinase 2 (MKNK2, Homo sapiens, UniProt Q9HBH9)

`CN([C@@H]1CCc2c(CC(=O)O)c3ccccc3n2C1)S(=O)(=O)c1ccc(F)cc1` has a remaining binding of 100% (cell-free assay; competition with immobilised ligand; 1 µM).
The remaining activity of `CCN(CC)c1ccc(C2=NNC(=O)CC2C)cc1[N+](=O)[O-]` (centres unmarked) is reported as 25% (enzyme activity; inhibitor; 10 µM).
`Nc1nc(NC2CCCCC2)sc1C(=O)c1ccccc1` has a remaining activity of 94% (enzyme activity; inhibitor; 10 µM).
The remaining signal of `COc1cc2c(Nc3ccc(Br)cc3F)ncnc2cc1OCC1CCN(C)CC1` is reported as 86.9% (cell-free assay; 0.5 µM).
`Cc1sc(C(=O)NC2COC2)cc1-n1cc(NC(=O)Nc2c(F)cccc2Cl)cn1` has a remaining activity of 83.4% (enzyme activity; inhibitor; 10 µM).
`CS(=O)(=O)Nc1cccc(-c2csc(NC(=O)CSc3nc4nccnc4c(=O)n3CCc3ccccc3)n2)c1` has an inhibition of -10% (enzyme activity; inhibitor; 10 µM).
`COc1ccc(COc2ccc(Cc3cnc(N)nc3N)cc2OC)cc1` gave a remaining signal of 90.6% (cell-free assay; 0.5 µM).
The remaining activity of `O=C(Nc1cnn(-c2csc(C(=O)NC3COC3)c2)c1)Nc1ccccc1Cl` is reported as 99.3% (enzyme activity; inhibitor; 5 µM).
With `FC(F)(F)Oc1cccc(-c2cnc3ccc(-c4ccncc4)nn23)c1` the activity vs control was 66% (enzyme activity; inhibitor; radiometric; 1 µM).
With `COc1cc(Nc2cnc(C#N)c(O[C@H](C)CN(C)C)n2)ncc1-c1cnn(C)c1` the remaining activity was 112% (enzyme activity; inhibitor; radiometric; 10 µM).
`CC(=O)N1CCC(c2ccc(C(=O)NC3=NCCN3)cc2C(F)(F)F)CC1` gave a remaining binding of 100% (cell-free assay; competition with immobilised ligand; 1 µM).
With `CN1CC(Oc2cnc(C#N)cc2-c2ccn3nc(NC(=O)C4CC4)cc3c2)C1` the inhibition was 5% (enzyme activity; inhibitor; 1 µM).
With `CCN(CC)CCNC(=O)c1c(C)[nH]c(/C=C2\C(=O)Nc3ccc(F)cc32)c1C` the inhibition was 6% (enzyme activity; inhibitor; 10 µM).
For `CC(=O)C1=C(O)C=C2Oc3c(C(N)=O)c(O)cc(O)c3[C@]2(C)C1=O`, the activity vs control was 0% (enzyme activity; inhibitor; radiometric; 10 µM).
With `CC(=O)C1=C(C)N(c2cccc(C(F)(F)F)c2)C(=O)N[C@@H]1c1ccc(C#N)nc1` the remaining binding was 84.8% (cell-free assay; competition with immobilised ligand; 1 µM).
The inhibition of `CNC(=O)c1cc(Oc2ccc(NC(=O)Nc3ccc(Cl)c(C(F)(F)F)c3)cc2)ccn1` is reported as 61% (enzyme activity; inhibitor; 0.3 µM).
For `Cn1nc(C(=O)NCc2ccc(C(=O)O)cc2)cc1-c1ccc2[nH]ccc2c1`, the remaining binding was 96% (cell-free assay; competition with immobilised ligand; 0.1 µM).
The inhibition of `Cc1ccc(Nc2nccc(N(C)c3ccc4c(C)n(C)nc4c3)n2)cc1S(N)(=O)=O` is reported as 3% (enzyme activity; inhibitor; 0.3 µM).
`NS(=O)(=O)c1cc(NC(=O)C2(c3ccccc3Cl)CC2)ccc1Oc1cccc(Cl)c1` has a remaining binding of 100% (cell-free assay; competition with immobilised ligand; 1 µM).
`Clc1ccc(Nc2nnc(Cc3ccncc3)c3ccccc23)cc1` gave a remaining signal of 101% (cell-free assay; 0.5 µM).
For `CC(C)c1ccc(NC(=O)c2cccs2)c(-c2nc3ccccc3[nH]c2=O)c1`, the activity vs control was 97% (enzyme activity; inhibitor; 1 µM).
With `COc1cc(Cl)c(C(=O)N[C@@H](CN[C@H]2CC[C@@H](N)CC2)Cc2ccc(C#N)cc2)cc1-c1ccc(CN[C@H](C)c2ccc(C)cc2)o1` the remaining activity was 102% (enzyme activity; inhibitor; 1 µM).
`CO[C@@H](C)c1c(Nc2ccc([C@@H](N(C)C(=O)C3CCS(=O)(=O)CC3)C(F)(F)F)cc2)cnc2cc(Cl)nn12` gave a remaining binding of 85% (cell-free assay; competition with immobilised ligand; 1 µM).
The remaining activity of `CC(C)(C)c1nc2c(s1)c1nc(N)ncc1c1ccc(NS(=O)(=O)c3c(F)cccc3F)c(F)c12` is reported as 98% (enzyme activity; inhibitor; radiometric; 1 µM).
`Cc1cc(NC(=O)c2cccc3cc(-c4cccc5[nH]nc(N)c45)ccc23)ccc1F` gave an activity vs control of 111% (enzyme activity; inhibitor; 0.1 µM).
`O=C1Nc2ccc(Cl)cc2C1=Cc1cc(Cl)c(O)c(Cl)c1` gave a remaining signal of 88.7% (cell-free assay; 0.5 µM).
With `CSc1cccnc1N1CCN(Cc2nc3ccccc3[nH]2)CC1` the remaining binding was 75% (cell-free assay; competition with immobilised ligand; 1 µM).
For `C=CC(=O)Nc1cc(Nc2nccc(Nc3cc(Cl)c(F)cc3C(C)(C)O)n2)c(OC)cc1N1CC[C@@H](N(C)C)C1`, the inhibition was 67% (enzyme activity; inhibitor; 1 µM).
For `CCCOc1ccc(OC)c(F)c1C(=O)c1ccc(C(=O)N[C@@H]2CNC[C@H]2NC(=O)c2ccc3[nH]ncc3c2)cc1`, the remaining activity was 67% (enzyme activity; inhibitor; 10 µM).
`CS(=O)(=O)N1CCCC(NC(=O)[C@H](CCC2CCCCC2)NC(=O)c2ccc(CNC(=O)c3cnc4ccccn34)cc2)C1` (some centres unmarked) has a remaining binding of 84% (cell-free assay; competition with immobilised ligand; 0.1 µM).
The remaining activity of `Oc1cccc(-c2nc(N3CCOCC3)c3oc4ncccc4c3n2)c1` is reported as 90% (enzyme activity; inhibitor; 10 µM).
`Nc1ncnc2occ(-c3ccc(NC(=O)Nc4cc(C(F)(F)F)ccc4F)cc3)c12` has a remaining signal of 0% (cell-free assay; inhibitor; 20 µM).
